22 molecules from ChEMBL document CHEMBL1157935, “Potent and selective fluoroketone inhibitors of group VIA calcium-independent phospholipase A2” (J Med Chem, 2010) can be followed below.

Each structure is given as a SMILES string.

The target in test [1] is T1, 85/88 kDa calcium-independent phospholipase A2 (Homo sapiens) (UniProt O60733).
T1 sequence (whole entry): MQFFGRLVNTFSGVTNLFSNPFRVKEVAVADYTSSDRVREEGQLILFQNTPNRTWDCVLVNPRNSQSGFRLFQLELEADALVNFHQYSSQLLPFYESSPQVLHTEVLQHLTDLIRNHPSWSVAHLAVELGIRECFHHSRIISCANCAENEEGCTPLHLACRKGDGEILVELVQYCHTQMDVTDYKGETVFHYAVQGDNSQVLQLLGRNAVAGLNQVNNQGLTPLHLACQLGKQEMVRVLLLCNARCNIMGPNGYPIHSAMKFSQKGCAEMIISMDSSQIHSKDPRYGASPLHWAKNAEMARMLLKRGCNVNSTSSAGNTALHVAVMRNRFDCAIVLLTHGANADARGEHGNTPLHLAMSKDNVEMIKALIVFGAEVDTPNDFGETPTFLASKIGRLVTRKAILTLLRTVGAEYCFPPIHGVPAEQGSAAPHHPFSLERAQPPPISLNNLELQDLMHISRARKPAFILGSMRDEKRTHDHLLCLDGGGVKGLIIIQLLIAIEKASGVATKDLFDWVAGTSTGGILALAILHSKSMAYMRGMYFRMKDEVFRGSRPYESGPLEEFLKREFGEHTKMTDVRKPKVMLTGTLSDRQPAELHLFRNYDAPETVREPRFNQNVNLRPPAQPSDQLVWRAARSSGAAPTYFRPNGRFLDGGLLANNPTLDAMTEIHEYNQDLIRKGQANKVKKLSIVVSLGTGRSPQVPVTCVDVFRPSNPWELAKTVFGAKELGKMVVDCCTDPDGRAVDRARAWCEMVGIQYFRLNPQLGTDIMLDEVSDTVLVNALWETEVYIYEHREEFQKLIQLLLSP
Briefly: Inhibition of human recombinant group 6A iPLA2 expressed in Sf9 insect cells at 0.091 mol fraction after 30 mins by Dole assay. In short, it runs like this: (§1)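 Screen at 0.091 mole fraction (mean, SE, n = 3). XI(50), the inhibitor mole fraction giving 50% inhibition, fitted sigmoidally from typically 7 levels between 0.00091 and 0.091.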

The target of test [2] is T1, 85/88 kDa calcium-independent phospholipase A2 (Homo sapiens). Briefly: Inhibition of human recombinant group 6A iPLA2 expressed in Sf9 insect cells after 30 mins by Dole assay. An outline of the steps:
as §1

In test [3] the target is T2, Cytosolic phospholipase A2 (Homo sapiens) (UniProt P47712).
T2 sequence (whole entry): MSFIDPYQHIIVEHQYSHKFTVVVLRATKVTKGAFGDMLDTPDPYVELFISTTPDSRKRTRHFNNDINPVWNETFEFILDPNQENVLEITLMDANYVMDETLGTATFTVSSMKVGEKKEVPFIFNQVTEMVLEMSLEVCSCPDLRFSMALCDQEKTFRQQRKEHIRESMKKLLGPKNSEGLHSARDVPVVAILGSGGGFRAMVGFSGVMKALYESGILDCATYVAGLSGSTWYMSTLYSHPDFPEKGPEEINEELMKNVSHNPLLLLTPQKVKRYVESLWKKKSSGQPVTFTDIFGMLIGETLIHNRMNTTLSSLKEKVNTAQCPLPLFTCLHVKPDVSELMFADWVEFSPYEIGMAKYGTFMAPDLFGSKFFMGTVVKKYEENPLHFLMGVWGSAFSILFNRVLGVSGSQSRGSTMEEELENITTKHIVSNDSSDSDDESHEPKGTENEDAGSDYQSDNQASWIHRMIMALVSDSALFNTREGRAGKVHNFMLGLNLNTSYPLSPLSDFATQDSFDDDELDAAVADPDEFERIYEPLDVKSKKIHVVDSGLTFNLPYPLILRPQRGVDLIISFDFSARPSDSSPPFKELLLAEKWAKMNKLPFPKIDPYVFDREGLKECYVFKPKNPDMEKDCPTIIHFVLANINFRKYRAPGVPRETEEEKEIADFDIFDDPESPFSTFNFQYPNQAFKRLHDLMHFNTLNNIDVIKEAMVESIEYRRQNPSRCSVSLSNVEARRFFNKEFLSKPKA
Kind of test: Inhibition of human group […] cPLA2 at 0.091 mol fraction after 30 mins by Dole assay. An outline of the steps:
(§2)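 Screened at 0.091 mole fraction (mean, SE, n = 3). XI(50) from % inhibition vs inhibitor mole fraction, typically 7 levels 0.00091–0.091, fitted by symmetrical sigmoidal non-linear regression.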

The target of test [4] is T3, Phospholipase A2 group V (Homo sapiens) (UniProt P39877).
T3 sequence (whole entry): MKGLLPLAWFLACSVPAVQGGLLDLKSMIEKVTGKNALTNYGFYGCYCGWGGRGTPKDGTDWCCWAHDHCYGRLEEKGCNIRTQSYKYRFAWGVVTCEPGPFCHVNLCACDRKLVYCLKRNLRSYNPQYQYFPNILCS
Briefly: Inhibition of human group 5 sPLA2 at 0.091 mol fraction after 30 mins. In short, it runs like this: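 Inhibitor screened at 0.091 mole fraction of the micelle interface. Average percent inhibition reported (standard error, n = 3); 25% or less inhibition taken as none.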

The species named for test [5] is Homo sapiens. Briefly: Selectivity ratio for inhibition of human recombinant group 6A iPLA2 over inhibition of human group 5 sPLA2.
For test [6], the species on record is Homo sapiens. Kind of test: Selectivity ratio for inhibition of human recombinant group 6A iPLA2 over inhibition of human group […] cPLA2. In short, it runs like this: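 Ratio derived from XI(50) values for the two enzymes, using the modified Dole assay with 14C-labelled PAPC in Triton X-100 mixed micelles. GVIA iPLA2: 400 μM Triton X-100, 98.3 μM PAPC, 1.7 μM 14C-PAPC, 100 mM HEPES pH 7.5, 2 mM ATP, 4 mM DTT. GIVA cPLA2: 400 μM Triton X-100, 97 μM PAPC, 1.8 μM 14C-PAPC, 3 μM PIP2, 100 mM HEPES pH 7.5, 90 μM CaCl2, 2 mM DTT, 0.1 mg/ml BSA. XI(50) comes from a sigmoidal fit of % inhibition versus log mole fraction (typically 7 points, 0.00091–0.091).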

The target of test [7] is T2, Cytosolic phospholipase A2 (Homo sapiens). Kind of test: Inhibition of human group […] cPLA2 after 30 mins by Dole assay. An outline of the steps: as §2

One may read the inhibition as the percentage by which the read-out fell short of the control. For `O=C(CCCCCc1ccccc1)C(F)(F)C(F)(F)C(F)(F)F`, the inhibition in test [1] was found to be 98.4%. Also, the XI50 (mole fraction) in test [2] was 0.003.
With `OC(CCCCc1ccccc1)C(F)(F)C(F)(F)F` (stereo unspecified), the inhibition in test [1] was found to be 94.3%; in test [3] it was 44.8%; in test [4] it was 67.3%. Besides, in test [2], the XI50 (mole fraction) came to 0.039.
For `O=C(CCCCc1ccccc1)C(F)(F)C(F)(F)C(F)(F)F`, in that order: 99.4%, 32.6%, 61.8% and 0.0022.
With `O=C(/C=C/C=C/c1ccccc1)C(F)(F)C(F)(F)F`, the inhibition stood at 96% in test [1] and 59% in test [3]. Further, in test [2], the XI50 (mole fraction) was determined as 0.0313.
As for `O=C(CCCCc1ccc2ccccc2c1)C(F)(F)F`, the Ratio was over 455 in test [5] and 195 in test [6]. In addition, the inhibition in test [1] stood at 99.9%; in test [3], 80.8%; in test [4], 36.8%. Moreover, in test [2], the XI50 (mole fraction) amounted to 0.0002.
With `CCCCCCCCc1ccc(OCCCC(=O)C(F)(F)C(F)(F)F)cc1`, the inhibition was 99.4% in test [1], 88.8% in test [3] and 63% in test [4]. For the same molecule, in test [2], the XI50 (mole fraction) was determined as 0.0024.
As for `O=C(C(F)CCCc1ccccc1)C(F)(F)C(F)(F)C(F)(F)F` (stereo unspecified), the Ratio in test [5] was over 180; in test [6] it was 76. For the same molecule, the inhibition in test [1] came out at 100%; in test [3], 79.9%; in test [4] it was 36.1%. For the same molecule, in test [2], the XI50 (mole fraction) stood at 0.0005.
In the case of `CCCCCCOc1ccc(CCCCC(=O)C(F)(F)C(F)(F)C(F)(F)F)cc1`, the inhibition in test [1] is 95.8%; in test [3], 43.7%; in test [4] it was 76.9%. Moreover, in test [2], the XI50 (mole fraction) was 0.0136.
For the molecule `O=C(/C=C/c1ccccc1)C(F)(F)C(F)(F)F`, the inhibition was 96.4% in test [1] and 76.9% in test [4]. Besides, the XI50 (mole fraction) in test [2] amounted to 0.0066.
Consider `CCCCCCOc1ccc(CCCCC(=O)C(F)(F)C(F)(F)F)cc1`, for which the figures for the inhibition in test [1], in test [3] and in test [4] were 98.3%, 76.1% and 71.7%, respectively. The XI50 (mole fraction) in test [2] was 0.0084.
`OC(CCCCc1ccccc1)C(F)(F)C(F)(F)C(F)(F)F` (stereo unspecified): the results for the inhibition in test [1], in test [3] and in test [4] were 97%, 82% and 65.8%, respectively. In addition, in test [2], the XI50 (mole fraction) came to 0.0258.
On to `O=C(CCCCc1ccc2ccccc2c1)C(F)(F)C(F)(F)F`, for which the inhibition in test [1] worked out at 99.8%; in test [3] it was 77.1%; in test [4] it was 58.4%. The XI50 (mole fraction) in test [2] came out at 0.0006.
Regarding `O=C(C(F)CCCCc1ccccc1)C(F)(F)F` (stereo unspecified), the figures for the inhibition in test [1] and in test [3] were 98.8% and 66%, respectively. Besides, the XI50 (mole fraction) in test [2] worked out at 0.0013.
`O=C(CCCCc1ccccc1)C(F)(F)C(F)(F)F`: in test [2], the XI50 (mole fraction) stood at 0.0014.
Consider `O=C(CCCOc1ccccc1)C(F)(F)C(F)(F)F`, for which the inhibition in test [1] stood at 99.1%. Moreover, the XI50 (mole fraction) in test [2] was determined as 0.0036.
With `O=C(C(F)CCCc1ccccc1)C(F)(F)C(F)(F)F` (stereo unspecified), the inhibition turned out to be 100% in test [1], 68.4% in test [3] and 39.1% in test [4]. The XI50 (mole fraction) in test [2] came to 0.0005.
As for `O=Cc1ccc(CCCCC(=O)C(F)(F)C(F)(F)F)o1`, the inhibition amounted to 84.4% in test [1] and 41.9% in test [4]. Also, the XI50 (mole fraction) in test [2] stood at 0.0262.
For the molecule `CCCCCCCC/C=C\CCCCCCCC(=O)C(F)(F)C(F)(F)C(F)(F)F`, the results for the inhibition in test [1], in test [3] and in test [4] were 80.6%, 57% and 33.9%, respectively. Besides, in test [2], the XI50 (mole fraction) worked out at 0.0574.
Regarding `O=C(C(F)CCCc1ccccc1)C(F)(F)F` (stereo unspecified), the values for the inhibition in test [1] and in test [3] were 97.6% and 52.1%, respectively. Further, the XI50 (mole fraction) in test [2] came out at 0.0025.
As to `O=C(CCCCc1ccc2ccccc2c1)C(F)(F)C(F)(F)C(F)(F)F`, the inhibition in test [1] was 99.7%; in test [3] it was 55.8%; in test [4] it was 46.3%. Besides, the XI50 (mole fraction) in test [2] came out at 0.001.
On to `CCCCCCCC/C=C\CCCCCCCC(=O)C(F)(F)C(F)(F)F`, for which the inhibition came out at 95.5% in test [1], 41.4% in test [3] and 67% in test [4]. Further, the XI50 (mole fraction) in test [2] is 0.0192.
Turning to `CCCCCCCCc1ccc(OCCCC(=O)C(F)(F)F)cc1`, the inhibition in test [1] is 99.4%; in test [3] it was 91.5%; in test [4], 61.4%. For the same molecule, the XI50 (mole fraction) came to 0.0029 in test [2] and 0.022 in test [7].
